Results on seven compounds are retold here after PubChem BioAssay.

Assay [1] can be described thus: inhibitors of TNFa-induced NFkB p65 translocation, primary screen, imaging, HUVEC, MLSMR starter and 10KST1 sets (AID 438;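 active means inhibition above 20% together with a positive visual image hit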;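 further: compound added about 3h40 before a 20 min TNFalpha stimulation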;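 on inhibition: signal is the nuclear over cytoplasmic p65 intensity ratio per well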). As to conditions: HUVEC TNFa-induced p65 nuclear translocation; cell count: measured here: nuclei count (cytotoxicity indicator), at 2.08 µM; inhibition: at 2 µM, stronger effect = higher value, 0% TNFa-plus-vehicle, 100% no-TNFa wells.
The nature of assay [2]: endothelial E-selectin expression blockers – imaging, HUVEC, immunofluorescence, MLSMR starter and 10KST1 sets, primary screen (AID 487;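 active means visually confirmed hit in the image check and inhibition above 20%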;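 on inhibition: signal is fraction of cell area covered by stained E-selectin grains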;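 on nuclei count: 100% = median nuclei count of all wells on the same plate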). As to conditions: HUVEC TNFalpha-induced E-selectin immunofluorescence imaging, at 2 µM; inhibition: stronger effect = higher value; nuclei count: measured here: cell number, toxicity.
Assay [3] can be described thus: Primary imaging screen for DUSP6 inhibitors that restore phospho-Erk in transfected HeLa cells, chemical complementation (AID 609;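 active means compounds giving at least 50% inhibition in the cell-based MKP-3 phosphatase rescue imaging test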;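 on inhibition: phospho-Erk level distribution per well compared with pooled transfected vehicle control wells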). The conditions noted are these: HeLa MKP-3 transfected, phospho-Erk imaging KS statistic, at 10 µM, cells stimulated with TPA for 15 min.
The target in assay [4] is Dual specificity protein phosphatase 6 (Homo sapiens) (UniProt Q16828). The assay is described as above. The conditions noted are these: HeLa MKP-3 transfected, phospho-Erk imaging KS statistic; at 10 µM; stronger effect = higher value; cells stimulated with TPA for 15 min.
In assay [5] the target is Voltage-gated potassium channel subunit beta-2 (Rattus norvegicus) (UniProt P62483). Description: inhibitors of rat Kvbeta2 reductase activity – biochemical, NADPH fluorescence, primary screen (AID 622;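 active means fluorescence slope higher than the sample average by over 3 SD, cut at about -0.22 in these data, passing the limit was not always enough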;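 further: slope of raw intensity against log time taken from 70 to 1610 s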). The conditions noted are these: recombinant KvBeta, 4-cyanobenzaldehyde reduction, at 10 µM, stronger effect = higher value.
For assay [6] the target is unchanged. The experiment in a line: enhancers of rat Kvbeta2 NADPH turnover – biochemical, NADPH fluorescence, primary screen (AID 623).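 Further: fluorescence intensity change per second fitted from 20 to 320 s.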 The conditions noted are these: Recombinant KvBeta, NADPH fluorescence decrease slope, 10 min; at 10 µM; stronger effect = lower value.
Assay [7] deals with Muscarinic acetylcholine receptor M4 (Homo sapiens) (UniProt P08173). The experiment in a line: M4-linked GIRK flux change, two-sided – cell-based, HEK293 M4/GIRK, thallium flux, BTC-AM, M4 allosteric agonist project, primary screen (AID 625;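 active means fluorescence slope after compound addition differing from the mean of all tested samples at 99.7% confidence, mostly higher but some lower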;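 further: thallium influx through GIRK channels coupled to M4 in HEK293 cells with BTC-AM dye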). As to conditions: at 10 µM, actives lie on both sides. The method, boiled down: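 assay system = HEK293 cells with M4 receptor and GIRK channels | medium = pH 7.3 thallium assay buffer | doses = 10 µM final, single point | timing = cells overnight at 37 °C, BTC-AM loading 1 h, reads 2 min total | signal = BTC-AM fluorescence, 1 Hz kinetic reads | read-out = post-addition slope, 15–24 s, of baseline-normalized fluorescence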

Assay [8] in a line: inhibitors of larval lipid processing in zebrafish, primary screen, whole organism, PED6 fluorescence, gall bladder and intestine (AID 686;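 active means a full or partial loss of lipid-probe fluorescence in the fish gall bladder, intestine or both, judged by eye; inactive means no fluorescence loss, or compound toxic to the fish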;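 further: larvae 5 to 7 days old with five fish per well; signal comes from phospholipase A2 cleavage of quenched PED6 carried via bile; overnight exposure to compound and PED6 before scoring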). The conditions noted are these: Zebrafish larvae PED6 lipid processing, fluorescence scoring; screened at 20 µM (by protocol). The method, boiled down: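 Also added: quenched phospholipase substrate PED6, 100 nM final, ingested by larvae; System: zebrafish larvae, 5-7 d; Quantity: 5 larvae per well; Compound: 20 µM single dose; Schedule: overnight compound and PED6 incubation; Read-out: visual per-well fluorescence inhibition score; Measured by: By-eye fluorescence microscopy; Medium: E3.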

Assay [9] can be described thus: loss of swimming-algae plug formation – whole organism, Chlamydomonas reinhardtii, WT vs cilia-less mutant, absorbance, 96-well, primary screen (AID 463189;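 active means inhibition at or above 50% relative to wild type and mutant plate controls; inactive means inhibition below 50%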;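 further: 0% = wild type cc124 cells in DMSO and 100% = ciliumless bld1 mutant cells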). As to conditions: Chlamydomonas reinhardtii gravitaxis, OD600 absorbance, 2 days; at 10 µM; stronger effect = higher value.
Setting [10] is: measured here: cell density z-score.
[11] abbreviates: measured here: nuclear c-Myc green intensity z-score.
The mark [12] stands for this setting: measured here: nuclear pErk red intensity z-score, stronger effect = higher value.

Active and inactive are the calls of the source.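 How the source made its calls, unless noted: active means NADPH fluorescence slope more negative than the mean of all samples by about 3 SD, 99.7% confidence; inactive means the rest.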

Sequence of Muscarinic acetylcholine receptor M4 (Homo sapiens) (P08173 whole entry, looked up): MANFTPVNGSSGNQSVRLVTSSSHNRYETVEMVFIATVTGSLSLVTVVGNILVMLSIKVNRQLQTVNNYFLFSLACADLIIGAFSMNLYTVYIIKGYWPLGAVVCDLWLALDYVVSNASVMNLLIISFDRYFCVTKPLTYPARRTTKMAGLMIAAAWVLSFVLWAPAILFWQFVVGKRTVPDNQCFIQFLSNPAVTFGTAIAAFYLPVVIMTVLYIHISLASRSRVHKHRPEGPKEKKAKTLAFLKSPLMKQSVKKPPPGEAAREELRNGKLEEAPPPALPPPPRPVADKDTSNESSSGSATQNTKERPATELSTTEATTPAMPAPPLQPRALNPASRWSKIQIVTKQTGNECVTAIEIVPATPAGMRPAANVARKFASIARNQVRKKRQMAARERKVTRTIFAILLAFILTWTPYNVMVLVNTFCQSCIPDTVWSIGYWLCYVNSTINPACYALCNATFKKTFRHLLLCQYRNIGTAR
Sequence of Voltage-gated potassium channel subunit beta-2 (Rattus norvegicus) (P62483 whole entry, looked up): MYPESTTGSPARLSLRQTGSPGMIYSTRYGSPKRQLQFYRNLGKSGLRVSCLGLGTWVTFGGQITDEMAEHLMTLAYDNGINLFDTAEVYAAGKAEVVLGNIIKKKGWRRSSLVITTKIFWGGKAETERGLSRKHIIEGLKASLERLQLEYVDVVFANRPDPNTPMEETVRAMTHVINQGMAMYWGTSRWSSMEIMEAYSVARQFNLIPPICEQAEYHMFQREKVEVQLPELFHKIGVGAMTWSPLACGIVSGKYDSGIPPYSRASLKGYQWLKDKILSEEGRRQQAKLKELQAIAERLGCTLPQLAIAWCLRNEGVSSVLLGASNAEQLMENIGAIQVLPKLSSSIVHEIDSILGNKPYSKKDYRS
Sequence of Dual specificity protein phosphatase 6 (Homo sapiens) (Q16828 whole entry, looked up): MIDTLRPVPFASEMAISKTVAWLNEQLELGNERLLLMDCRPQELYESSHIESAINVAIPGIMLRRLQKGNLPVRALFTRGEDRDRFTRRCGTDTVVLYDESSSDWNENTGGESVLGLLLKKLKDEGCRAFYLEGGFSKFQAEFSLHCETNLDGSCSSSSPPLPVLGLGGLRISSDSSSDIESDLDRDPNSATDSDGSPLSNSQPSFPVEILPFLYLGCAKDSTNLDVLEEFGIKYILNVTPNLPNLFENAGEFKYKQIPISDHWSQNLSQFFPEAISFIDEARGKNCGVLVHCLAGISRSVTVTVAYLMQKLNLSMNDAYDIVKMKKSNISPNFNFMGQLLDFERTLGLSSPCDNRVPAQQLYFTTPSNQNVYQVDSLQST

Regarding `COc1ccc(/C(O)=C2/C(=O)C(=O)N(CCCN(C)C)C2c2ccc(C)o2)cc1Cl` (stereo unspecified), the cell count in [1] is 709. Moreover, the inhibition – broadly, the drop in the measured response relative to a control, in per cent – is -8.3% (inactive) in assay [1], -108% (inactive) in [2], -6.48% (inactive) in assay [4] and 18.3% (inactive) in assay [9]. The same compound had a nuclei count in [2] of 146%. The z-score was -0.0808 in assay [3] (setting [10]), -0.238 in assay [3] (setting [11]) and -0.0387 in assay [3] (setting [12]). The fluorescence slope is -0.48 (inactive) in assay [5] and 0.0051 (inactive) in [7]. The NADPH fluorescence slope in assay [6] was -4.6e-05 (inactive). In addition, in assay [8], the call was inactive.

With `CCCn1nnc(NC(=O)c2cc(Br)cc(Br)c2OC)n1`, the cell count in assay [1] came out at 391. Besides, the inhibition in assay [1] was -1.7% (inactive); in assay [2] it was -24.1% (inactive); in [4] it was 20.2% (inactive); in [9] it was 8.4% (inactive). Moreover, the nuclei count in assay [2] came out at 127%. Besides, the z-score in assay [3] (setting [10]) is 0.877; in [3] (setting [11]), 0.738; in [3] (setting [12]) it was 0.427. The values for the fluorescence slope in assay [5] and in assay [7] were -0.463 (inactive) and 0.00469 (inactive), respectively. Further, the NADPH fluorescence slope in assay [6] was -0.000102 (inactive). In addition, the compound was called inactive in assay [8].

Take `Cc1ccc(NC(=O)Cn2nc(C)c3ccccc3c2=O)cc1`: in [1], the cell count came out at 576. Also, the inhibition in [1] is -1.6% (inactive); in assay [2], -60.9% (inactive); in [4], 9.07% (inactive); in [9], -6.33% (inactive). The compound further came in with a nuclei count in [2] of 134%. In addition, the values for the z-score in assay [3] (setting [10]), in assay [3] (setting [11]) and in assay [3] (setting [12]) were 1, -0.268 and 1.91, respectively. Further, the fluorescence slope in [5] was -0.496 (inactive); in assay [7], 0.00582 (inactive). Further, in assay [6], the NADPH fluorescence slope is -0.000121 (inactive). Besides, the result in assay [8] was inactive.

Turning to `CC1CCN(c2ncnc3c2cnn3Cc2ccc(Cl)cc2)CC1`, the cell count in assay [1] was determined as 549. Moreover, the inhibition is -8.1% (inactive) in [1], 2.1% (inactive) in assay [2], 13.9% (inactive) in assay [4] and 4.22% (inactive) in assay [9]. In addition, the nuclei count in [2] is 135%. The z-score in assay [3] (setting [10]) was -0.011; in assay [3] (setting [11]) it was 0.63; in assay [3] (setting [12]) it was 0.724. The results for the fluorescence slope in [5] and in assay [7] were -0.348 (inactive) and 0.00585 (inactive), respectively. Besides, the NADPH fluorescence slope in [6] was -1.7e-05 (inactive). Moreover, in assay [8], the compound was called inactive.

As for `CCCCC(=O)C1CCN(Cc2ccccc2)CC1`, the cell count in assay [1] turned out to be 371. Further, the inhibition in assay [1] was -0.5% (inactive); in [2], 19.3% (inactive); in assay [4], -0.584% (inactive); in assay [9] it was 126% (active). In addition, the nuclei count in assay [2] turned out to be 177%. Besides, the z-score amounted to 0.378 in [3] (setting [10]), 0.471 in assay [3] (setting [11]) and 0.337 in assay [3] (setting [12]). The fluorescence slope in [5] was -0.469 (inactive); in assay [7], 0.00375 (inactive). In addition, in assay [6], the NADPH fluorescence slope was -0.000111 (inactive). For the same compound, the outcome in assay [8] is “inactive; toxic”.

In the case of `CC(C)CSc1nc(N2CCOCC2)c2c(c1C#N)CC(C)(C)SC2`, in assay [1], the cell count was 574. Also, the inhibition in [1] was -6% (inactive); in [2] it was -69.8% (inactive); in [4], -5.81% (inactive); in [9], 25.7% (inactive). In assay [2], this compound displayed a nuclei count of 145%. The figures for the z-score in assay [3] (setting [10]), in assay [3] (setting [11]) and in assay [3] (setting [12]) were -0.439, -0.915 and -0.541, respectively. Further, the fluorescence slope in [5] is -0.424 (inactive); in assay [7], 0.00667 (inactive). Besides, the NADPH fluorescence slope in assay [6] was -8.1e-05 (inactive). For the same compound, the call in assay [8] was inactive.

Turning to `Cc1ccc(S(=O)(=O)/C(C#N)=C/c2c(N3CCN(C)CC3)nc3ccccn3c2=O)cc1`, in assay [1], the cell count was found to be 484. The inhibition in [1] is 6.4% (inactive); in assay [2] it was -211% (inactive); in assay [4], 1.04% (inactive); in assay [9], -9.76% (inactive). This compound also gave a nuclei count in assay [2] of 173%. The z-score in assay [3] (setting [10]) is 0.277; in [3] (setting [11]), -0.883; in assay [3] (setting [12]), 0.543. Also, the results for the fluorescence slope in assay [5] and in assay [7] were -0.454 (inactive) and 0.0048 (inactive), respectively. Further, the NADPH fluorescence slope in assay [6] was -5.5e-05 (inactive). The result in assay [8] was inactive.
